The text below walks through data of ChEMBL document CHEMBL4613263, “Optimization of Tetrahydroindazoles as Inhibitors of Human Dihydroorotate Dehydrogenase and Evaluation of Their Activity and In Vitro Metabolic Stability” (J Med Chem, 2020).

The structures appear in SMILES notation. Values after ≈ are worked out from the molar mass of the structure shown. Active and inactive are the calls of the source. No cut-off for these calls is given here.

Data set [1] deals with T1, Dihydroorotate dehydrogenase (quinone), mitochondrial (Homo sapiens, UniProt Q02127). Nature of the data set: Inhibition of DHODH in human ARN8 cells assessed as induction of DNA damage by measuring increase in gammaH2AX level at 20 nM incubated for 24 hrs in presence of 100 uM […], uridine by Western blot analysis. The format is cell-based. An outline of the steps:
(§1)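 ARN8 cells seeded at 15×10^4 per well and left 24 h. Treated 24 h at 20 nM, or with etoposide at 20 µM for 1 h, with 100 µM uridine where indicated. Lysates made in LDS buffer and protein-normalized, then run on 4–15% gels and transferred to PVDF. Phospho-proteins blocked in BSA, others in milk; primary antibodies overnight at 4 °C, ECL detection. Loading judged by stain-free total protein.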

Data set [2] deals with T1, Dihydroorotate dehydrogenase (quinone), mitochondrial. Briefly: Inhibition of DHODH in human ARN8 cells assessed as DNA damage by measuring Chk1 phosphorylation at Ser345 at 20 nM incubated for 24 hrs by Western blot analysis. The format is cell-based. An outline of the steps:
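ARN8 cells treated 24 h before lysis in LDS buffer and protein normalization. Western blot blocked in 5% BSA/TBS-T, primary antibody overnight at 4 °C, HRP secondary and ECL detection. Loading taken from stain-free total protein.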
On the technique in general: A western blot detects proteins with antibodies after separation by electrophoresis.

Data set [3] shares this target. Briefly: Inhibition of […] in human ARN8 cells assessed as increase in Bax protein expression at 20 nM incubated for 24 hrs by Western blot analysis. The format is cell-based.
Data set [4] can be described thus: Cytotoxicity against human HNDF cells assessed as reduction in cell viability incubated for 72 hrs in presence of 100 uM […], uridine by SRB assay. The format is cell-based. In outline: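 Normal dermal fibroblasts seeded at 15×10^2 per well and left 24 h, then treated 72 h in medium with 0.1% DMSO final plus 100 µM uridine. Fixed with TCA, stained with 0.4% SRB, dye dissolved in Tris and read at 490 nm. Growth/viability given as % of DMSO control; mean ± SD of three technical replicates.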
In general terms: The SRB assay estimates cell density from bound dye.

For the next data set, the species on record is Homo sapiens. Briefly: Antiproliferative activity against human ARN8 cells assessed as reduction in cell viability at 0.005 to 10 uM incubated for 72 hrs in presence of 100 uM […], uridine by SRB assay. Type of data set: functional, cell-based.
The target of data set [5] is T1, Dihydroorotate dehydrogenase (quinone), mitochondrial. Nature of the data set: Inhibition of DHODH in human ARN8 cells assessed as activation of p53-dependent transcription at 0.05 to 10 uM incubated for 16 hrs in presence of 100 uM […], uridine by CPRG assay. The format is cell-based. In outline:
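ARN8 cells carrying the RGCΔFos-LacZ p53 reporter seeded at 2×10^4 per well and left 24 h, then treated 16 h (0.1% DMSO final, ±100 µM uridine). Cells washed, lysed and frozen at −20 °C for at least 2 h. β-galactosidase measured with CPRG substrate at pH 7.5, read at 590 nm after 24 h. Result is fold change vs DMSO; mean ± SD of three technical replicates.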

Data set [6] has the same target. Nature of the data set: Inhibition of DHODH in human ARN8 cells assessed as increase in p53 level at 20 nM incubated for 24 hrs in presence of 100 uM […], uridine by Western blot analysis. The format is cell-based. In outline: as §1
Data set [7] has the same target. Nature of the data set: Inhibition of DHOH in human ARN8 cells assessed as cleaved PARP level at 20 nM incubated for 24 hrs treated with pan-caspase inhibitor, Z-VAD-FMK for 4.5 hrs prior to harvesting by Western blot analysis. The format is cell-based. In outline:
(§2)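 ARN8 cells treated 24 h at 20 nM, with 20 µM Z-VAD-FMK or vehicle added 4.5 h before harvest. Etoposide arm was 20 µM for 1 h alongside Z-VAD-FMK. Lysates normalized for protein and analysed by western blot for p53, p-Ser15 p53, γ-H2AX, H2AX and cleaved PARP (85 kDa) against stain-free total-protein loading.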

The target is the same in data set [8]. Briefly: Inhibition of […] in human ARN8 cells assessed as increase in Bax protein expression at 20 nM incubated for 24 hrs in presence of pan-caspase inhibitor, Z-VAD-FMK by Western blot analysis. Type of data set: cell-based.
For data set [9] the target is unchanged. Nature of the data set: Inhibition of DHODH in human ARN8 cells assessed as increase in p53 level at 20 nM incubated for 24 hrs in presence of pan-caspase inhibitor, Z-VAD-FMK by Western blot analysis. Type of data set: cell-based. In outline: as §2
Data set [10] is described as follows: Antiproliferative activity against human ARN8 cells assessed as reduction in cell viability incubated for 72 hrs by SRB assay. The format is functional, cell-based. The settings on record: Homo sapiens, ARN8, 72 h; read-out: IC50.
Data set [11] in a line: Kinetic aqueous solubility of compound in Prima HT solution at pH 7.4 incubated for 4 hrs by UV-spectrophotometry. Type of data set: physicochemical. The settings on record: read-out: Kinetic_solubility. An outline of the steps:
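20 mM DMSO stocks diluted 100× into Prima HT buffer at pH 7.4 and shaken 4 h at rt. Samples filtered through 0.22 µm, mixed 1:1 with isopropanol and scanned by UV from 190–400 nm against stock reference standards.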

T1 sequence (Q02127 whole entry): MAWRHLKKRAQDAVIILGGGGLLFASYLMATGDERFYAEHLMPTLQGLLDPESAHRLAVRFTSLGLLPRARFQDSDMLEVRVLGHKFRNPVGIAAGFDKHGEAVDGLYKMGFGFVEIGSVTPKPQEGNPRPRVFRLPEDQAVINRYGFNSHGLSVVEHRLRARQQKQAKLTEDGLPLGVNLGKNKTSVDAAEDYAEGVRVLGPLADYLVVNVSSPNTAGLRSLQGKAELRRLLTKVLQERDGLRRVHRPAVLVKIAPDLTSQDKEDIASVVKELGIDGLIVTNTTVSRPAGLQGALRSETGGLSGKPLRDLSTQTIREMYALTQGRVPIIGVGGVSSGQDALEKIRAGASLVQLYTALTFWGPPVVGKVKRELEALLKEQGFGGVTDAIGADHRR

Turning to `O=C(N[C@@H]1CCCc2c1cnn2-c1ccccc1F)c1ncn2c1CCCC2`, the inhibition entry in data set [1], in data set [2], in data set [5], in data set [6] and in [7] was “inactive” in each case. In addition, the inhibition entry in [3], in data set [8] and in data set [9] was “Active” throughout. Also, the Activity entry in data set [4] was “Toxic”. Besides, the result in the data set listed under Homo sapiens was inactive. In addition, the IC50 in data set [10] was found to be 0.022 µM. Moreover, the solubility kinetic at 4 h in data set [11] was found to be 74 µM (≈ 28.1 µg/mL).

Usually IC50 stands for the midpoint of a concentration-inhibition curve.
